Assays:
[1] = Stability in rat plasma assessed as compound remaining at 50 uM at 37 degC after 60 mins by LC-MS/MS method; type: ADME, cell-free; conditions: read-out: Stability
Summary of the method: (§1)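 Prodrugs were incubated in rat or human plasma for 60 min. Disappearance of prodrug and concomitant appearance of ertapenem were followed by LC-MS/MS, and in selected cases monoesters from partial hydrolysis were also monitored. Ertapenem itself was incubated the same way as a control.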

Canis familiaris [2] = test: AUC (0 to 8 hrs) in fasted Beagle dog assessed as ertapenem level at 10 mg/kg dosed through intraduodenal route by LC-MS/MS method; type: ADME, organism-based, Canis lupus familiaris, Plasma; set-up: time < 8 hr, dose 10 mg/kg, route intraduodenal; conditions: in vivo, other
Summary of the method: (§2)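 Prodrugs were given intraduodenally to bypass stomach acid. Plasma was sampled at intervals over 8 h, and parent prodrug, the two monoester metabolites and ertapenem were quantified by LC-MS/MS. The lower limit of quantitation was 5 nM. AUC(0–8) was used, and it differed from AUC(0–∞) by ±20%. Vehicles were 30% Captisol or 0.5% methylcellulose, as solution or suspension depending on compound.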

[3] = Stability in pH 7.4 phosphate buffer assessed as compound remaining at 50 uM after 3 hrs by LC-MS/MS method; type: physicochemical; conditions: read-out: Stability
Rattus norvegicus [4] = test: AUC (0 to 8 hrs) in fasted Sprague-Dawley rat assessed as ertapenem level at 10 mg/kg dosed through intraduodenal route by LC-MS/MS method; type: ADME, organism-based, Plasma; set-up: time < 8 hr, dose 10 mg/kg, route intraduodenal; conditions: in vivo, other; summary of the method: as §2
Canis familiaris [5] = test: AUC (0 to 8 hrs) in fasted Beagle dog assessed as ertapenem level at 1 mg/kg, iv by LC-MS/MS method; type: ADME, organism-based, Canis lupus familiaris, Plasma; set-up: time < 8 hr, dose 1 mg/kg, route intravenous; conditions: in vivo
[6] = Stability in human plasma assessed as compound remaining at 50 uM at 37 degC after 60 mins by LC-MS/MS method; type: ADME, cell-free; conditions: read-out: Stability; summary of the method: as §1
[7] = Stability in pH 2.0 simulated gastric fluid assessed as compound degradation to beta-lactam ring open products at 1 uM after 60 mins by LC-MS/MS method; type: ADME; conditions: read-out: Drug degradation
Summary of the method: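 Incubation was in simulated gastric fluid (SGF, pH 2.0) for 60 min, with loss to the β-lactam ring-opened product measured by LC-MS/MS.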

[8] = Stability in pH 6.5 simulated gastrointestinal fluid assessed as compound remaining at 50 uM after 3 hrs by LC-MS/MS method; type: ADME; conditions: read-out: Stability
Summary of the method: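 Compounds at 50 μM were incubated in fasted-state simulated intestinal fluid (FaSSIF, pH 6.5) for over 3 h. Percent remaining was determined by LC-MS/MS.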

Rattus norvegicus [9] = test: Oral bioavailability in fasted Sprague-Dawley rat assessed as ertapenem level at 10 mg/kg dosed through intraduodenal route by LC-MS/MS method; type: ADME, organism-based; conditions: in vivo
Summary of the method: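 After intraduodenal dosing, plasma over 8 h was analysed by LC-MS/MS. Bioavailability was calculated as dose-normalized AUC of ertapenem formed from the prodrug divided by dose-normalized AUC of ertapenem dosed iv. Vehicle was 30% Captisol or 0.5% methylcellulose.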

Rattus norvegicus [10] = test: Oral bioavailability in fasted Sprague-Dawley rat assessed as ertapenem and monoetser metabolites level at 10 mg/kg dosed through intraduodenal route by LC-MS/MS method; type: ADME, organism-based; conditions: in vivo
Summary of the method: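 Total absorption followed intraduodenal dosing with LC-MS/MS of plasma over 8 h. It was calculated as the combined dose-normalized AUC of circulating parent prodrug, ertapenem and two monoesters, divided by dose-normalized AUC of ertapenem given iv. Vehicle was 30% Captisol or 0.5% methylcellulose.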

[11] = AUC (0 to 8 hrs) in fasted Sprague-Dawley rat at 1 mg/kg, iv by LC-MS/MS method; type: ADME, organism-based; set-up: time < 8 hr, dose 1 mg/kg, route intravenous; conditions: plasma

- remaining at 1 h, 50 µM [1]: 100%
- AUC (Canis familiaris [2]): 1.4 µM·h
- remaining at 3 h, 50 µM [3]: > 95%
- AUC (Rattus norvegicus [4]): 0.5 µM·h
- AUC (Canis familiaris [5]): 8.9 µM·h
- remaining at 1 h, 50 µM [6]: 100%
- degraded at 1 h, 1 µM [7]: > 25%
- remaining at 3 h, 50 µM [8]: > 95%
- F (Rattus norvegicus [9]): 0.7%
- F (Rattus norvegicus [10]): 0.7%
- AUC(0-t) at 8 h [11]: 7.8 µM·h
Structure (SMILES): C[C@@H](O)[C@H]1C(=O)N2C(C(=O)[O-])=C(S[C@@H]3CN[C@H](C(=O)Nc4cccc(C(=O)O)c4)C3)[C@H](C)[C@H]12.O.[Na+]

Reference: ChEMBL document CHEMBL3351346, “Design, synthesis, structure-function relationship, bioconversion, and pharmacokinetic evaluation of ertapenem prodrugs” (J Med Chem, 2014)
